ChEMBL document CHEMBL3877241 (J Med Chem, 2016)
Activity calls are given as the source filed them. The rule behind the calls is not given here.

How the values were obtained:
[1] = molecular target: Non-receptor tyrosine-protein kinase TYK2 (Homo sapiens, UniProt P29597); experiment: Inhibition of human TYK2 (V877 to C1187 residues) expressed in mammalian expression system by KINOMEScan assay
Histone deacetylase 8 = Histone deacetylase 8 (Homo sapiens, UniProt Q9BY41); experiment: Inhibition of human recombinant C-terminal His-tagged HDAC8 (1 to 377 residues) expressed in insect cells preincubated with enzyme followed by fluorogenic Arg-His-Lys(Ac)-Lys(Ac)-AMC substrate addition measured after 2 hrs by fluorescence assay
Procedure, shortened: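 HDAC8 in 50 mM Tris-HCl pH 8.0, 137 mM NaCl, 2.7 mM KCl, 1 mM MgCl2 was pre-incubated with compound from DMSO. 50 µM Arg-His-Lys(Ac)-Lys(Ac) substrate was added and the reaction ran 2 h at 30 °C. Trichostatin A developer stopped it, with fluorescence read at Ex/Em 360/460 nm. IC50 from a 10-dose curve.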

[2] = molecular target: Mitogen-activated protein kinase 8 (Homo sapiens, UniProt P45983); experiment: Inhibition of full length human MAPK8 (M1 to Q384 residues) expressed in mammalian expression system by KINOMEScan assay
[3] = molecular target: Mast/stem cell growth factor receptor Kit (Homo sapiens, UniProt P10721, T670I/V559D); experiment: Inhibition of human KIT (Y545 to D952 residues) V559D/T670I double mutant expressed in bacterial expression system by KINOMEScan assay
[4] = Antiproliferative activity against human Jurkat cells; type: functional, cell-based
MOLM-14 [5] = experiment: Induction of apoptosis in human MOLM14 cells assessed as live cells at 0.75 uM after 48 hrs by Annexin-V FITC/propidium iodide staining based flow cytometry (reference value: 94 to 94.1%); type: functional
Procedure, shortened: (§1)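 MOLM-14 cells treated 48 h at the stated concentrations; doxorubicin as positive control. Stained with Annexin V-FITC and propidium iodide and analysed by flow cytometry (at least 10,000 events). Gated quadrants: Annexin V−/PI− viable, Annexin V+/PI− early apoptotic, Annexin V+/PI+ late apoptotic.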

[6] = Antiproliferative activity against human NKYS cells after 48 hrs by CellTiter-Glo assay; type: functional, cell-based
Histone deacetylase 1 = Histone deacetylase 1 (Homo sapiens, UniProt Q13547); experiment: Inhibition of full length human recombinant C-terminal FLAG/His-tagged HDAC1 (1 to 482 residues) expressed in sf21 cells preincubated with enzyme followed by fluorogenic Arg-His-Lys-Lys(Ac)-AMC substrate addition measured after 2 hrs by fluorescence assay
[7] = molecular target: T1, Protein deacetylase HDAC6 (Homo sapiens) (UniProt Q9UBN7); experiment: Inhibition of HDAC6 in human MOLM14 cells assessed as increase in acetylated tubulin level at 2 times antiproliferative IC50 after 16 to 48 hrs by immunoblot method; type: cell-based; conditions: MOLM-14
T1 sequence (whole entry): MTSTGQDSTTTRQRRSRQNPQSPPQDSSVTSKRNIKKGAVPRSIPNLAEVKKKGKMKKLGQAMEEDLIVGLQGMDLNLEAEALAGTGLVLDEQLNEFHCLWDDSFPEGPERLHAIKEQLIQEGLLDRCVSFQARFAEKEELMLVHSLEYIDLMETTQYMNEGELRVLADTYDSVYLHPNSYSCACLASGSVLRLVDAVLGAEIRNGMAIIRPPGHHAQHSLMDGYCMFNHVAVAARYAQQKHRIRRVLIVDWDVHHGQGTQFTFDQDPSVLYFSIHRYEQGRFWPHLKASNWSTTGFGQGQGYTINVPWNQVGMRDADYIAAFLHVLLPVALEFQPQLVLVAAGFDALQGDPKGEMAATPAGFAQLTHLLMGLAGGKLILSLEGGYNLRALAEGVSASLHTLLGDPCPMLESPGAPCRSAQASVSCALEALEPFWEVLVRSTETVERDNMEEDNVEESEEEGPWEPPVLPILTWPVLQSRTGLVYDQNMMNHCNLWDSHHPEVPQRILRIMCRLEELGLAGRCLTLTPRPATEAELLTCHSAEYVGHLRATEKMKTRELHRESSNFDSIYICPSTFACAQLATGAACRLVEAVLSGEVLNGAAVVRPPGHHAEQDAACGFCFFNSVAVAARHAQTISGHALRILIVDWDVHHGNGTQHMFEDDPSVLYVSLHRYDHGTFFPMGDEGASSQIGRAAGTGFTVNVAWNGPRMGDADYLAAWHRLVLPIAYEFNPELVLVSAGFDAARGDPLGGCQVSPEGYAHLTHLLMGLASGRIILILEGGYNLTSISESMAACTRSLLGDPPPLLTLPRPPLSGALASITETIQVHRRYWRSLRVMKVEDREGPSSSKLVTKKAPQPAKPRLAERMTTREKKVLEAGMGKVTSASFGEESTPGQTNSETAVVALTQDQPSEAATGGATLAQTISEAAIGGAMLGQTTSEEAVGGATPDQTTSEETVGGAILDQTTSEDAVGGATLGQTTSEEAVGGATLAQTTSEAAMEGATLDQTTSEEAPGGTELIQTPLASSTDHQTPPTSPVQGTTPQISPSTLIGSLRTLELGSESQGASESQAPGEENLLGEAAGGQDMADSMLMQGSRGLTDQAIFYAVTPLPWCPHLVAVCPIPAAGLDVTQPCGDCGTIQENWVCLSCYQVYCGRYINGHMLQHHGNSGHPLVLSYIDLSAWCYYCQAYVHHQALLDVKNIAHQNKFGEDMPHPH
Procedure, shortened: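 KMS-12-BM or MOLM-14 cells (at least 3x10^6 per condition) treated at about 2x their proliferation IC50 in a time course of 0 to 48 h. Tubastatin (15 μM, 48 h) used as HDAC6 control. Lysates immunoblotted for acetyl-α-tubulin and acetyl-H3 (Lys9/Lys14); re-probed for α-tubulin and H3.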

Histone deacetylase 2 = Histone deacetylase 2 (Homo sapiens, UniProt Q92769); experiment: Inhibition of full length human recombinant C-terminal GST-tagged HDAC2 (1 to 488 residues) expressed in insect cells preincubated with enzyme followed by fluorogenic Arg-His-Lys-Lys(Ac)-AMC substrate addition measured after 2 hrs by fluorescence assay
[8] = molecular target: Mast/stem cell growth factor receptor Kit (Homo sapiens, UniProt P10721); experiment: Inhibition of human KIT (I571 to D952 residues) expressed in bacterial expression system by KINOMEScan assay
MOLM-14 [9] = experiment: Induction of apoptosis in human MOLM14 cells assessed as late apoptotic cells at 3 uM after 48 hrs by Annexin-V FITC/propidium iodide staining based flow cytometry (reference value: 2.1 to 2.2%); type: functional; procedure, shortened: as §1
[10] = Antiproliferative activity against human HL60 cells; type: functional, cell-based; conditions: HL-60

Sequence of Histone deacetylase 8 (Q9BY41 whole entry, the tested form may be a part): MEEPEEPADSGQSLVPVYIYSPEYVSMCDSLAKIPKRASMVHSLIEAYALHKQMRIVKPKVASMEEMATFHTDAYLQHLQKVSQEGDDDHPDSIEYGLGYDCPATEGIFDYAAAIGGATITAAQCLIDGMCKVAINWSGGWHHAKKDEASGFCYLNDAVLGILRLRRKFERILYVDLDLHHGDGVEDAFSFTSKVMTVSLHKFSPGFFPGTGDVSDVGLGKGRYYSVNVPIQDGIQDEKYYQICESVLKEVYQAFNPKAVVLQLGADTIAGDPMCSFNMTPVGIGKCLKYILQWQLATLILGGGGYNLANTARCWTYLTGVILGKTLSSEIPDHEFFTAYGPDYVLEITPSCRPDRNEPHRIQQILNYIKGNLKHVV
Sequence of Histone deacetylase 2 (Q92769 whole entry, the tested form may be a part): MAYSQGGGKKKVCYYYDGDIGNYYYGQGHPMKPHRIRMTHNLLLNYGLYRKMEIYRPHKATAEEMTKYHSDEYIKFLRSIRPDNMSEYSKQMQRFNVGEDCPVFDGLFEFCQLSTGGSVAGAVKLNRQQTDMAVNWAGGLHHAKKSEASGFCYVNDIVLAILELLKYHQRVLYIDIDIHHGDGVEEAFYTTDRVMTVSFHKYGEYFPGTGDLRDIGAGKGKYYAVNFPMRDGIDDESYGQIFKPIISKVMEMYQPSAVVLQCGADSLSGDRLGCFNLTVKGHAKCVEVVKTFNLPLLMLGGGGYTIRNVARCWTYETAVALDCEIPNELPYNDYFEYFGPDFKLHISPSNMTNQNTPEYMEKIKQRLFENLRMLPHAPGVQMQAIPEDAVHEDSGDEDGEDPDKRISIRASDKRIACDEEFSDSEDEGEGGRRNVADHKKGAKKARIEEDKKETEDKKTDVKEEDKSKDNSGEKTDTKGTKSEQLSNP
Sequence of Mast/stem cell growth factor receptor Kit (Homo sapiens, UniProt P10721) (P10721 whole entry, the tested form may be a part): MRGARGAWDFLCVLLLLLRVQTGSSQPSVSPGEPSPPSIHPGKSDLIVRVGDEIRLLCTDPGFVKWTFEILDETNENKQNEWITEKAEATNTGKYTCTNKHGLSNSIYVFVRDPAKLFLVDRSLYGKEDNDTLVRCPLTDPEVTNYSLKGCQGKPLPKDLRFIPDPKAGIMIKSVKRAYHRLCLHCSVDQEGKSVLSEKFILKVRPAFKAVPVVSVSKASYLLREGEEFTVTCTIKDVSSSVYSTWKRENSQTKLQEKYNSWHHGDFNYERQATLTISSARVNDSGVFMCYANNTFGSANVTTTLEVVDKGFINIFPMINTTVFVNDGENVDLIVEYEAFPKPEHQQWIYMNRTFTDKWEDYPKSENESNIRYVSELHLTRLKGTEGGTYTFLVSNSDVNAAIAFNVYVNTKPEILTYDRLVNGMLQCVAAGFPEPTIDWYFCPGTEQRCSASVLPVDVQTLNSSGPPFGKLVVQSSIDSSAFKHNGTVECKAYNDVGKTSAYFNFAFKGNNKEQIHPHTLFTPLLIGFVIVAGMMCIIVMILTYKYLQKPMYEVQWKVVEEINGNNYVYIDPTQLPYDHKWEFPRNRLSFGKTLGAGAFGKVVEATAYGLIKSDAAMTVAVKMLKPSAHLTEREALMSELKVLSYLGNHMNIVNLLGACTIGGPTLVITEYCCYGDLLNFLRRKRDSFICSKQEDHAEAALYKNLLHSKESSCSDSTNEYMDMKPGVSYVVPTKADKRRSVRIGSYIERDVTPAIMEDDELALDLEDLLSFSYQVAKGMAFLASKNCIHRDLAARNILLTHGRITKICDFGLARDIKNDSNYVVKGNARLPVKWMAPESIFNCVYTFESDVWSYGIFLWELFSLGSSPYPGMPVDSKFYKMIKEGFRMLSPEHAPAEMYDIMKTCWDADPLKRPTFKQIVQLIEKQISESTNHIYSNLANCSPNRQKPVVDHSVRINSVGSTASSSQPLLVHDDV
Sequence of Mitogen-activated protein kinase 8 (P45983 whole entry, the tested form may be a part): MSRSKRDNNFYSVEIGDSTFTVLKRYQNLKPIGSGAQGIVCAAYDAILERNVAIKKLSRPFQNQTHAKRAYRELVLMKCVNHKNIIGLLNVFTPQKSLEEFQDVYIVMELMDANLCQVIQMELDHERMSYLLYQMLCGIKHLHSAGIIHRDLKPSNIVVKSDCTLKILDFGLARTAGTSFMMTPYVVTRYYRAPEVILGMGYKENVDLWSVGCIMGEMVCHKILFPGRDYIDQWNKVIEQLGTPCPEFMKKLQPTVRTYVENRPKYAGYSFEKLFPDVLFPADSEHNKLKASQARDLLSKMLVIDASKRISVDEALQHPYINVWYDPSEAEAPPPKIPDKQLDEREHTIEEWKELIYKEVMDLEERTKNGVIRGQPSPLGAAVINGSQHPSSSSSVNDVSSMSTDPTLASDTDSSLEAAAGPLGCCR
Sequence of Non-receptor tyrosine-protein kinase TYK2 (P29597 whole entry, the tested form may be a part): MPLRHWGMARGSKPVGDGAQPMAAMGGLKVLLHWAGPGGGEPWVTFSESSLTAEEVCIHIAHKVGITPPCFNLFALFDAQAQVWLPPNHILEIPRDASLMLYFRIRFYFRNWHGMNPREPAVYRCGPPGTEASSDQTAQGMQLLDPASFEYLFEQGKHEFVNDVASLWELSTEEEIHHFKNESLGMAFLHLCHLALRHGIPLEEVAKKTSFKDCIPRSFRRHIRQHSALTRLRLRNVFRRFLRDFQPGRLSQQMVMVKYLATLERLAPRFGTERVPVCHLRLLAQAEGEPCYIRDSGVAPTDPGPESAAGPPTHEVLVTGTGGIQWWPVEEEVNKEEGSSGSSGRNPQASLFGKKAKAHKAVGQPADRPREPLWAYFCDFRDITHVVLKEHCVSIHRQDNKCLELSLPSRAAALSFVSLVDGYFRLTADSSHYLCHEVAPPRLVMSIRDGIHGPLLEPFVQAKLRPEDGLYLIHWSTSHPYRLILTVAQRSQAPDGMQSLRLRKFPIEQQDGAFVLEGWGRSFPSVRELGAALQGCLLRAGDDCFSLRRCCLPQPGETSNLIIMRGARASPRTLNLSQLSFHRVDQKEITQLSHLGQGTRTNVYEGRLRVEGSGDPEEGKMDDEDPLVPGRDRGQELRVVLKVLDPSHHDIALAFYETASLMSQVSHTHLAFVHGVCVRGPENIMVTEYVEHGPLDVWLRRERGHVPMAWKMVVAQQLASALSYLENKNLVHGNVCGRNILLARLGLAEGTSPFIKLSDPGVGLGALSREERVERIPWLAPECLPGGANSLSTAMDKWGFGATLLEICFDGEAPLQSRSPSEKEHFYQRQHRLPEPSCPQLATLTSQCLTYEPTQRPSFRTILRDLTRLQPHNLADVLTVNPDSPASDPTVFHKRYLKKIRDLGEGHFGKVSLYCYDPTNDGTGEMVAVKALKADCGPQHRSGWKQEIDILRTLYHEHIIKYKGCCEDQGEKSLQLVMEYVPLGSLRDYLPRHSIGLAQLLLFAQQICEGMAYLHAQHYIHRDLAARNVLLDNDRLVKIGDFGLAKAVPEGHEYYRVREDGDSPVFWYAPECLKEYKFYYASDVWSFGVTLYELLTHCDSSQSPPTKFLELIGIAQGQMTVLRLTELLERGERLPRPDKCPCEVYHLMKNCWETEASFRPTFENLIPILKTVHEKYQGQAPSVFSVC
Sequence of Histone deacetylase 1 (Q13547 whole entry, the tested form may be a part): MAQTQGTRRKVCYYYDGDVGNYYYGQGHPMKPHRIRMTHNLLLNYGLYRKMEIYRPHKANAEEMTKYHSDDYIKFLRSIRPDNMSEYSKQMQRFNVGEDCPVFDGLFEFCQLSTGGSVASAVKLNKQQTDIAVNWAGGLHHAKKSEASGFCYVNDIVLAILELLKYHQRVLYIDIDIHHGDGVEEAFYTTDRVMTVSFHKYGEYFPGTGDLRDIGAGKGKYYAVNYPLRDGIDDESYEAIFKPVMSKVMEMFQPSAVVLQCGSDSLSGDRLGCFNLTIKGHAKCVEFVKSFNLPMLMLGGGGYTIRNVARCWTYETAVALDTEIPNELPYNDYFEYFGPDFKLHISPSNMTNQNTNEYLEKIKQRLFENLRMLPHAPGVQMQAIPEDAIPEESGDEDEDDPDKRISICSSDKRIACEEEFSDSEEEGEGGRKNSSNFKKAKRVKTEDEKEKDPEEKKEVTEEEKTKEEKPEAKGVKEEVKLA
Sequence of Mast/stem cell growth factor receptor Kit (Homo sapiens, UniProt P10721, T670I/V559D) (P10721 26-976 V559D/T670I limits assumed): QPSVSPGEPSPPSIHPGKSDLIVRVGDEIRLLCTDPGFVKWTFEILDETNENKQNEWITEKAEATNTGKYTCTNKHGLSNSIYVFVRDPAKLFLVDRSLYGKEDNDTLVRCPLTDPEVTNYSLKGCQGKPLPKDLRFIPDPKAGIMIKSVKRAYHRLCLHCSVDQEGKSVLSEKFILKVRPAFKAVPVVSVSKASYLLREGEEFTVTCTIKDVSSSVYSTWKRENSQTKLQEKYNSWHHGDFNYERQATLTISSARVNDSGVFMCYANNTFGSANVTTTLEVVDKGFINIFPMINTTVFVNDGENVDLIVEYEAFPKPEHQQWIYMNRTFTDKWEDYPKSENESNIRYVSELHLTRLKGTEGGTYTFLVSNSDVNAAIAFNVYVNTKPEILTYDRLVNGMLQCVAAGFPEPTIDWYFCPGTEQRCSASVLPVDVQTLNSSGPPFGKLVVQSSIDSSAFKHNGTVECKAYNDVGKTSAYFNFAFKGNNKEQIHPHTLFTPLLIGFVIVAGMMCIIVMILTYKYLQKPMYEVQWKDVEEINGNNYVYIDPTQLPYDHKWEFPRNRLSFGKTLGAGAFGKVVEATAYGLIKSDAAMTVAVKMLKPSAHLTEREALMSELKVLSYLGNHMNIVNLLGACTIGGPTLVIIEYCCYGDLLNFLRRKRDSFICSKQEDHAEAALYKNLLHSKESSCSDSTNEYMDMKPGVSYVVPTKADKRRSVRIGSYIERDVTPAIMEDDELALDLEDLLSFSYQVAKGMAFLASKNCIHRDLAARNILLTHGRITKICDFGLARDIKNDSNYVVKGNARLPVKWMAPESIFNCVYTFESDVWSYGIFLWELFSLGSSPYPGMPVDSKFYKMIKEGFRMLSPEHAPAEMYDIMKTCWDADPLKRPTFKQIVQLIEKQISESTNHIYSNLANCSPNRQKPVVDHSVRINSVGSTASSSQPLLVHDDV

With `O=C(CCCCCCOc1ccc2cc1COC/C=C/COCc1cccc(c1)-c1ccnc(n1)N2)NO` the IC50 [1] was 0.01 to 1 µM, the IC50 (Histone deacetylase 8) was 0.74 µM and the IC50 [2] was 1 to 10 µM. For the same molecule, the IC50 [3] was 1 to 10 µM, the IC50 [4] was 1.19 µM and the Activity (MOLM-14 [5]) was 81.7%. The IC50 [6] was 1.08 µM, the IC50 (Histone deacetylase 1) was 0.222 µM and the inhibition [7] was “Active”. It also gave an IC50 (Histone deacetylase 2) of 0.049 µM, an IC50 [8] of 1 to 10 µM and an Activity (MOLM-14 [9]) of 34.3%. For the same molecule, the IC50 [10] was 4 µM.
